In ChEMBL document CHEMBL1817601, “6,7-Dihydro-5H-cyclopenta[d]pyrazolo[1,5-a]pyrimidines and their derivatives as novel corticotropin-releasing factor 1 receptor antagonists” (Bioorg Med Chem, 2011):
The source made the active and inactive calls. The calls are words filed in the database; no cut-off is given here.

Tests used:
[1] = target: T1, Corticotropin-releasing factor receptor 1 (Homo sapiens, UniProt P34998); experiment: Antagonist activity at human corticotropin-releasing factor receptor 1 expressed in CHO-K1 cells assessed as inhibition of CRF-induced cAMP production after 15 mins by enzyme immunoassay; assay type: functional, cell-based
T1 sequence (P34998 whole entry): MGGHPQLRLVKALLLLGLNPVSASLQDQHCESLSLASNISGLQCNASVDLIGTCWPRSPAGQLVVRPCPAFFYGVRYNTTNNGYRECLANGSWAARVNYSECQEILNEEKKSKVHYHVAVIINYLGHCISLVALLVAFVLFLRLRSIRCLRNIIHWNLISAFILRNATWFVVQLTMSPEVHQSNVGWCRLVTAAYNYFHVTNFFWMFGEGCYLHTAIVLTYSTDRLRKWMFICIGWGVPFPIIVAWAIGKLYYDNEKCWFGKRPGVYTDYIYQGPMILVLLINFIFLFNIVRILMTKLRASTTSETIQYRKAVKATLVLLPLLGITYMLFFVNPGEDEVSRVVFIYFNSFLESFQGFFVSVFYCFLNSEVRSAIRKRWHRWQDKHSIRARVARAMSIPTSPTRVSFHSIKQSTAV
Method in brief: (§1)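 CHO-K1 cells expressing CRF1 seeded at 1 × 10⁴ cells/well and incubated overnight. Cells washed with F-12, then preincubated 10 min at 37 °C in F-12 with 1 mmol/l IBMX. Compound (1–10,000 nmol/l) added with medium containing 10 nmol/l CRF (stock), then 15 min at 37 °C. Cells chilled and cAMP measured by enzyme immunoassay, blank-corrected; IC50 taken from concentration–response curves.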

[2] = target: T1, Corticotropin-releasing factor receptor 1; experiment: Displacement of [125I]CRF from human corticotropin-releasing factor receptor 1 expressed in CHO-K1 cells after 2 hrs by gamma counting; assay type: cell-based
Method in brief: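 Crude membranes prepared from CRF1-expressing CHO-K1 cells in 50 mmol/l Tris-HCl with 10 mmol/l MgCl2, 2 mmol/l EDTA and aprotinin. Membranes incubated with 0.5 nmol/l (stock) ¹²⁵I human/rat CRF and compound (1–10,000 nmol/l) for 2 h at room temperature. Reaction ended by centrifugation, pellet washed with PBS/0.01% Triton X-100. IC50 of specific binding taken from concentration–response curves.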

Rattus norvegicus [3] = experiment: Anxiolytic activity in swim stress-loaded Sprague-Dawley rat assessed as increase in time spent in open arms at 3 mg/kg, po after 1 hr by plus-maze test; assay type: functional, organism-based; design: dose 3 mg/kg
Method in brief: (§2)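 Male Sprague–Dawley rats (230–280 g) given 0.5% MC vehicle or compound orally 1 h before testing. Rats forced to swim 90 s in 22 °C water, then placed at the maze centre facing a closed arm. Behaviour video-tracked for 5 min; time in open arms and open-arm entries scored. 16 rats per group, mean ± S.E.; Dunnett test against vehicle.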

[4] = target: T2, Corticotropin-releasing factor receptor 1 (Rattus norvegicus, UniProt P35353); experiment: Antagonist activity at rat corticotropin-releasing factor receptor 1 expressed in CHO-K1 cells assessed as inhibition of CRF-induced cAMP production after 15 mins by enzyme immunoassay; assay type: functional, cell-based; method in brief: as §1
T2 sequence (P35353 whole entry): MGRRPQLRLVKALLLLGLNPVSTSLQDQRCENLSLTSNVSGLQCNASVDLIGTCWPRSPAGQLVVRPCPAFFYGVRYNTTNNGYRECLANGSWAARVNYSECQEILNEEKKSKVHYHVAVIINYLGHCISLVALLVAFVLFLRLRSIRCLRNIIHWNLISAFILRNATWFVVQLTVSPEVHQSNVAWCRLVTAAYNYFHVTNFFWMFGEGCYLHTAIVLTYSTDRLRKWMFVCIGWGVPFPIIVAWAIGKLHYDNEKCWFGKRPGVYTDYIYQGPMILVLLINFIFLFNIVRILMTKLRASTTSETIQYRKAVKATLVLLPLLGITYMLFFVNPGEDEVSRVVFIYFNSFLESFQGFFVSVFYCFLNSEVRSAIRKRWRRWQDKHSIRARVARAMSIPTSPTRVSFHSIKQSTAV

Rattus norvegicus [5] = experiment: Anxiolytic activity in swim stress-loaded Sprague-Dawley rat assessed as increase in time spent in open arms at 10 mg/kg, po after 1 hr by plus-maze test; assay type: functional, organism-based; design: dose 10 mg/kg; method in brief: as §2
[6] = target: T2, Corticotropin-releasing factor receptor 1; experiment: Displacement of [125I]CRF from corticotropin-releasing factor receptor 1 in rat brain membranes after 2 hrs by gamma counting; assay type: cell membranes
[7] = AUC (infinity) in rat at 0.3 mg/kg, iv; assay type: ADME, organism-based; design: time infinity, dose 0.3 mg/kg, route intravenous; details: plasma
Method in brief: (§3)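 Fasted male rats (n = 4) dosed intravenously at 0.3 mg/kg. Samples ice-chilled and centrifuged to plasma, then stored at −70 °C. AUC, T1/2, Vss and CL taken from the plasma concentration time course.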

[8] = Total clearance in rat at 0.3 mg/kg, iv; assay type: ADME, organism-based; design: dose 0.3 mg/kg, route intravenous; details: in vivo; method in brief: as §3
[9] = Half life in rat at 0.3 mg/kg, iv; assay type: ADME, organism-based; design: dose 0.3 mg/kg, route intravenous; details: in vivo; method in brief: as §3
[10] = Volume of distribution at steady state in rat at 0.3 mg/kg, iv; assay type: ADME, organism-based; design: dose 0.3 mg/kg, route intravenous; details: in vivo, read-out: Vdss; method in brief: as §3
[11] = AUC (infinity) in rat at 3 mg/kg, po; assay type: ADME, organism-based; design: time infinity, dose 3 mg/kg, route oral; details: plasma
Method in brief: (§4)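 Fasted male rats (n = 4) given 3 mg/kg orally in saline with 0.5% MC (w/v). Jugular vein blood (heparinized syringe) taken at 1, 2, 4, 6, 8, 24, 48, 72 h. Plasma obtained by centrifugation and stored at −70 °C. AUC, Cmax, Tmax and T1/2 derived from the plasma concentration time course.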

[12] = Tmax in rat at 3 mg/kg, po; assay type: ADME, organism-based; design: dose 3 mg/kg, route oral; details: in vivo; method in brief: as §4
[13] = Cmax in rat at 3 mg/kg, po; assay type: ADME, organism-based; design: dose 3 mg/kg, route oral; details: in vivo; method in brief: as §4
[14] = Half life in rat at 3 mg/kg, po; assay type: ADME, organism-based; design: dose 3 mg/kg, route oral; details: in vivo; method in brief: as §4
[15] = Oral bioavailability in rat at 3 mg/kg; assay type: ADME, organism-based; details: in vivo
[16] = Ratio of drug level in brain to plasma in rat at 3 mg/kg, po after 1 hr; assay type: ADME, organism-based; design: dose 3 mg/kg, route oral; details: read-out: BPR

Structure (SMILES) | EC50 [1] [nM] | IC50 [2] [nM] | also measured
CCC(CC)Nc1c2c(nc3c(-c4ccc(OC)cc4Cl)c(C)nn13)CCO2 | 4 | 7 | –
CCC(CC)Nc1c2c(nc3c(-c4ccc(OC)cc4C)c(C)nn13)CCO2 | 640 | 31 | –
CCC(CC)Nc1c2c(nc3c(-c4ccc(OC)cc4C)c(C4CCC4)nn13)CCC2 | – | 490 | –
CCC(CC)Nc1c2c(nc3c(-c4ccc(OC)cc4Cl)c(C)nn13)COC2 | 66 | 22 | –
CCC(CC)Nc1c2c(nc3c(-c4ccc(OC)cc4C)cnn13)CCC2 | – | 240 | –
CCC(CC)Nc1c(C)c(C)nc2c(-c3ccc(OC)cc3Cl)c(C)nn12 | 100 | 49 | –
CCC(CC)Nc1c2c(nc3c(-c4ccc(OC)cc4C)c(C)nn13)CCS2 | – | 80 | –
CCC(CC)Nc1c2c(nc3c(-c4ccc(OC)cc4Cl)c(C)nn13)OCC2 | 8 | 84 | –
CCC(CC)Nc1cc(C)nc2c(-c3ccc(OC)cc3C)c(C)nn12 | – | – | IC50 [1]: 10 nM
CCC(CC)Nc1cc(C)nc2c(-c3ccc(OC)cc3Cl)c(C)nn12 | 31 | 6 | –
CCC(CC)Nc1c2c(nc3c(-c4ccc(OC)cc4C)c(C)nn13)CCN2 | – | 170 | –
CCC(CC)Nc1c2c(nc3c(-c4ccc(OC)cc4C)c(C)nn13)CSC2 | 150 | 37 | –
CCC(CC)Nc1c2c(nc3c(-c4c(C)cc(OC)cc4C)c(C)nn13)CCC2 | 80 | 9 | –

Now from value to compound, other results behind:

EC50 [1] [nM] | IC50 [2] [nM] | Structure (SMILES) | also measured
– | 820 | CCC(CC)Nc1c2c(nc3c(-c4cc(C)ccc4C)c(C)nn13)CCC2 | –
47 | 22 | CCC(CC)Nc1c2c(nc3c(-c4cc(C)c(OC)cc4C)c(C)nn13)CCC2 | –
– | 620 | CCC(CC)Nc1c2c(nc3c(-c4ccc(OC)cc4C)c(CSC)nn13)CCC2 | –
– | 97 | CCc1nn2c(NC(CC)CC)c3c(nc2c1-c1ccc(OC)cc1C)CCC3 | –
– | 71 | CCOc1ccc(-c2c(C)nn3c(NC(CC)CC)c4c(nc23)CCC4)c(Cl)c1 | –
75 | 35 | CCC(CC)Nc1c2c(nc3c(-c4ccc(OC)cc4C)c(C)nn13)COC2 | –
200 | 3 | CCC(CC)Nc1c2c(nc3c(-c4ccc(OC(F)F)cc4Cl)c(C)nn13)CCC2 | –
– | 49 | CCC(CC)Nc1c2c(nc3c(-c4ccc(OC)cc4SC)c(C)nn13)CCC2 | –
– | 93 | CCC(CC)Nc1c2c(nc3c(-c4ccc(F)cc4C)c(C)nn13)CCC2 | –
– | 15 | CCC(CC)Nc1c2c(nc3c(-c4ccc(OC(F)(F)F)cc4Cl)c(C)nn13)CCC2 | –
– | 59 | CCC(CC)Nc1c2c(nc3c(-c4ccc(OC)cc4C)c(C(F)(F)F)nn13)CCC2 | –
200 | 37 | CCC(CC)Nc1c2c(nc3c(-c4ccc(Cl)cc4Cl)c(C)nn13)CCC2 | –
– | 38 | CCC(CC)Nc1c2c(nc3c(-c4ccc(N(C)C)cc4C)c(C)nn13)CCC2 | –
40 | 4 | CCC(CC)Nc1c2c(nc3c(-c4ccc(OC)cc4Cl)c(C)nn13)CCC2 [ONO-2333MS] | Activity (Rattus norvegicus [3]): Active; EC50 [4]: 40 nM; Activity (Rattus norvegicus [5]): Active; IC50 [6]: 7 nM; AUC(0-inf) [7]: 278 ng·h/mL; clearance [8]: 18 mL/min/kg; half-life [9]: 4.7 h; Vd [10]: 1.78 L/kg; AUC(0-inf) [11]: 608 ng·h/mL; Tmax [12]: 1 h; Cmax [13]: 87.1 ng/mL; half-life [14]: 7.8 h; bioavailability [15]: 22%; Kp at 1 h [16]: 0.4
920 | 72 | CCC(CC)Nc1c2c(nc3c(-c4ccc(C)cc4C)c(C)nn13)CCC2 | –
– | 600 | CCC(CC)Nc1c2c(nc3c(-c4ccc(OC)c(OC)c4)c(C)nn13)CCC2 | –
170 | 37 | CCC(CC)Nc1c2c(nc3c(-c4ccc(OC)cc4C)c(C)nn13)CCC2 | –
